Legend:
Plasma [1] = assay: Drug level in bile-duct cannulated rat plasma treated with 2-(((1r,4r)-4-(((4-chlorophenyl)(phenyl)carbamoyloxy)methyl)cyclohexyl)methoxy)acetic acid; assay type: ADME, cell-free
[2] = Drug level in bile-duct cannulated rat bile treated with 2-(((1r,4r)-4-(((4-chlorophenyl)(phenyl)carbamoyloxy)methyl)cyclohexyl)methoxy)acetic acid; assay type: ADME; conditions: in vivo
Plasma [3] = assay: Drug metabolism in po dosed rat plasma assessed as ralinepag formation; assay type: ADME, organism-based; conditions: in vivo
[4] = Drug degradation in simulated gastric fluid after 3 hrs
How it was run: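 Incubated in simulated gastric fluid at room temperature for 3 h; conversion to parent monitored.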

Drug metabolism (Plasma [1]): Metabolite_Detected | Drug metabolism [2]: Metabolite_Detected | Drug metabolism (Plasma [3]): Metabolite_Detected
Compound: O=C(COC[C@H]1CC[C@H](COC(=O)N(c2ccccc2)c2ccc(Cl)cc2)CC1)NCCS(=O)(=O)O
Drug degradation [4]: Metabolite_Notdetected

— ChEMBL document CHEMBL4004807 (J Med Chem, 2017)
